ChEMBL document CHEMBL1157434, “2-Aminopropane-1,2,3-tricarboxylic acid: Synthesis and co-crystallization with the class A beta-lactamase BS3 of Bacillus licheniformis” (Bioorg Med Chem Lett, 2008)

Experiments:
[1] = Inhibition of beta-lactamase TEM1 in 25 mM acetate buffer at pH 5
Outline: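 Hydrolysis rates were measured without and with inhibitor at varying concentrations. Ki was derived from a plot of V0/Vi against inhibitor concentration. Performed three times.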

[2] = Inhibition of beta-lactamase TEM1 in 50 mM phosphate buffer at pH 7.2 at 2 mM
Enterobacter cloacae = assay: Inhibition of Enterobacter cloacae beta-lactamase P99 in 50 mM phosphate buffer at pH 7.2 at 100 uM; values are per cent of control
[3] = biological target: T1, Imipenem-hydrolyzing beta-lactamase (Enterobacter cloacae) (UniProt P52663); assay: Inhibition of Enterobacter cloacae beta-lactamase NMCA in 50 mM phosphate buffer at pH 7.2 at 100 uM; values are per cent of control
T1 sequence (whole entry): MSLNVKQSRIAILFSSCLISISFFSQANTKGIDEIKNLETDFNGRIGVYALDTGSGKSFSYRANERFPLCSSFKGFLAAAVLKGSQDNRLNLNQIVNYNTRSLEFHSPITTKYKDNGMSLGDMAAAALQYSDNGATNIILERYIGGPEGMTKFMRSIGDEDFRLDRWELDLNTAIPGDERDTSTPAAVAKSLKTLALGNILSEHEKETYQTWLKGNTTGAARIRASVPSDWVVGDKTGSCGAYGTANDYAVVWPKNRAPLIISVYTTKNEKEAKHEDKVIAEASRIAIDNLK

Bacillus licheniformis = assay: Inhibition of Bacillus licheniformis beta-lactamase BS3 in 50 mM phosphate buffer at pH 7.2 at 100 uM; values are per cent of control
[4] = biological target: Beta-lactamase OXA-10 (Pseudomonas aeruginosa) (UniProt P14489); assay: Inhibition of Pseudomonas aeruginosa beta-lactamase Oxa-10 in 50 mM phosphate buffer at pH 7.2 at 100 uM; values are per cent of control
[5] = Inhibition of beta-lactamase TEM1 in 50 mM phosphate buffer at pH 7.2 at 0.2 mM
[6] = tested on: beta-lactamase BcII (Bacillus cereus); assay: Inhibition of Bacillus cereus beta-lactamase Bc2 in 50 mM phosphate buffer at pH 7.2 at 100 uM; values are per cent of control
[7] = Inhibition of Bacillus licheniformis beta-lactamase BS3 in 25 mM acetate buffer at pH 5
Outline: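 Purified BS3 (1–100 nM) mixed with inhibitor and the chromogenic substrate nitrocefin. Ki obtained from a plot of V0/Vi (uninhibited over inhibited hydrolysis rate) against inhibitor concentration. Three independent runs.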

Sequence of Beta-lactamase OXA-10 (Pseudomonas aeruginosa) (P14489 whole entry): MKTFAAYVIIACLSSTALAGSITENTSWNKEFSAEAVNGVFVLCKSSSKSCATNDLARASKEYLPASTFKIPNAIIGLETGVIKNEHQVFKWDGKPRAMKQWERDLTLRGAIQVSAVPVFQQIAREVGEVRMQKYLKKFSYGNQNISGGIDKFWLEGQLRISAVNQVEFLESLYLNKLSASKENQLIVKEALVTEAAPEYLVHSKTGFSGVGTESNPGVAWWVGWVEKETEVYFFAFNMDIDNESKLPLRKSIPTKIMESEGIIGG

| SMILES | Ki [1] [µM] | residual activity [2] [%] | residual activity (Enterobacter cloacae) [%] | residual activity [3] [%] | residual activity (Bacillus licheniformis) [%] | residual activity [4] [%] | residual activity [5] [%] | residual activity [6] [%] | Ki [7] [µM] |
| --- | --- | --- | --- | --- | --- | --- | --- | --- | --- |
| NC(CC(=O)O)(CC(=O)O)C(=O)O | 150 | 95 | 81 | 94 | 88 | 100 |  |  |  |
| CCOC(=O)CC(N)(CC(=O)OCC)C(=O)OCC |  |  | 87 | 60 | 82 | 98 | 71 | 92 |  |
| O=C(O)CC(O)(CC(=O)O)C(=O)O [CITRIC ACID] | 730 |  |  |  |  |  |  |  | 490 |
| O=C(O)CC(C(=O)O)C(O)C(=O)O (stereo unspecified) [ISOCITRATE] | 1500 |  |  |  |  |  |  |  | 2200 |
